Experimental data taken from ChEMBL document CHEMBL1146500, “Novel caprolactones from a marine streptomycete” (2004).
Values after ≈ are worked out from the molar mass of the structure shown.

Experiments:
Assay type in all cases: functional
Escherichia coli = experiment: Antimicrobial activity against Escherichia coli at 70 ug by agar diffusion test; details: read-out: IZ
How it was run: (§1)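 Agar diffusion test: 70 µg of sample applied per 9 mm diameter platelet. Read-out is the diameter of the growth-inhibition zone in mm.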

Bacillus subtilis = experiment: Antimicrobial activity against Bacillus subtilis at 70 ug by agar diffusion test; details: read-out: IZ; how it was run: as §1
Chlorella sorokiniana = experiment: Antimicrobial activity against Chlorella sorokiniana at 70 ug by agar diffusion test; details: read-out: IZ; how it was run: as §1
Rhizomucor miehei = experiment: Antimicrobial activity against Mucor miehei at 70 ug by agar diffusion test; details: read-out: IZ; how it was run: as §1
[1] = Cytotoxicity against human HM02 cells
How it was run: (§2)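 In vitro growth inhibition of human cancer cell lines was measured following the NCI guidelines. Cell lines: HM02 (gastric adenocarcinoma), HepG2 (hepatocellular carcinoma) and MCF 7 (breast adenocarcinoma).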

Chlorella vulgaris = experiment: Antimicrobial activity against Chlorella vulgaris at 70 ug by agar diffusion test; details: read-out: IZ; how it was run: as §1
Desmodesmus subspicatus = experiment: Antimicrobial activity against Scenedesmus subspicatus at 70 ug by agar diffusion test; details: read-out: IZ; how it was run: as §1
Candida albicans = experiment: Antimicrobial activity against Candida albicans at 70 ug by agar diffusion test; details: read-out: IZ; how it was run: as §1
HepG2 [2] = experiment: Cytotoxicity against human HepG2 cells; how it was run: as §2
Artemia salina = experiment: Antimicrobial activity against Artemia salina at 70 ug by agar diffusion test; details: read-out: IZ; how it was run: as §1
[3] = system: Streptomyces viridochromogenes; experiment: Antimicrobial activity against Streptomyces viridochromogenes at 70 ug by agar diffusion test; details: read-out: IZ; how it was run: as §1
Staphylococcus aureus = experiment: Antimicrobial activity against […] at 70 ug by agar diffusion test; details: read-out: IZ; how it was run: as §1
MCF7 = experiment: Cytotoxicity against human MCF7 cells; how it was run: as §2
HepG2 [4] = experiment: Cell cycle arrest in human HepG2 cells by accumulation at S phase at 5 ug/mL after 24 hrs by PI staining
How it was run: (§3)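 HepG2 cells were exposed for 24 h, trypsinized, and washed in RPMI 1640 with 1% fetal bovine serum. They were stained 15 min at room temperature in the dark in 150 µg/mL propidium iodide, 1% Triton X-100, 1% BSA and 4 mM sodium citrate, pH 7.4. RNase A was then added for 30 min at room temperature. Output is % cells per phase, mean ± SE of three independent experiments, t-test versus control.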

HepG2 [5] = experiment: Cell cycle arrest in human HepG2 cells by accumulation at G2/M phase at 5 ug/mL after 24 hrs by PI staining; how it was run: as §3
HepG2 [6] = experiment: Cell cycle arrest in human HepG2 cells by accumulation at G1 phase at 5 ug/mL after 24 hrs by PI staining; how it was run: as §3
HepG2 [7] = experiment: Cell cycle arrest in human HepG2 cells by accumulation at subG1 phase at 5 ug/mL after 24 hrs by PI staining; how it was run: as §3

Row | SMILES | zone of inhibition at 70 µg/disc (Escherichia coli) | zone of inhibition at 70 µg/disc (Bacillus subtilis) | zone of inhibition at 70 µg/disc (Chlorella sorokiniana) | zone of inhibition at 70 µg/disc (Rhizomucor miehei) | GI50 [1] | TGI [1] | zone of inhibition at 70 µg/disc (Chlorella vulgaris) | zone of inhibition at 70 µg/disc (Desmodesmus subspicatus) | zone of inhibition at 70 µg/disc (Candida albicans) | GI50 (HepG2 [2]) | TGI (HepG2 [2]) | zone of inhibition at 70 µg/disc (Artemia salina) | zone of inhibition at 70 µg/disc [3] | zone of inhibition at 70 µg/disc (Staphylococcus aureus) | GI50 (MCF7) | TGI (MCF7) | Activity (HepG2 [4]) | Activity (HepG2 [5]) | Activity (HepG2 [6]) | Activity (HepG2 [7])
1 | CC(C)CCC[C@H]1CCCCC(=O)O1 | 0 mm | 0 mm | 12 mm | 11 mm | 2.7 µg/mL (≈ 13.6 µM) | 6.1 µg/mL (≈ 30.8 µM) | 11 mm | 11 mm | 0 mm | 2.2 µg/mL (≈ 11.1 µM) | 6.8 µg/mL (≈ 34.3 µM) | 0 mm | 13 mm | 0 mm | 0.11 µg/mL (≈ 0.555 µM) | 4 µg/mL (≈ 20.2 µM) | – | – | – | –
2 | CC[C@H](C)CCC[C@H]1CCCCC(=O)O1 | 0 mm | 0 mm | 22 mm | 15 mm | 1.9 µg/mL (≈ 8.95 µM) | 5.6 µg/mL (≈ 26.4 µM) | 15 mm | 20 mm | 11 mm | 1.4 µg/mL (≈ 6.59 µM) | 5.7 µg/mL (≈ 26.8 µM) | 0 mm | 15 mm | 11 mm | 0.12 µg/mL (≈ 0.565 µM) | 2.6 µg/mL (≈ 12.2 µM) | 11% | 9.8% | 73.7% | 5.7%
